Test results from ChEMBL document CHEMBL1157912, “Impact of nature and length of linker incorporated in agonists on toll-like receptor 9-mediated immune responses” (J Med Chem, 2010).
Activity calls are given as the source filed them.

Key:
[1] = molecular target: T1, Toll-like receptor 9 (Mus musculus) (UniProt Q9EQU3); test: Activation of mouse TLR9 expressed in HEK293 cells assessed as induction of NF-kappaB activity after 18 hrs by SEAP assay; format: cell-based
T1 sequence (whole entry): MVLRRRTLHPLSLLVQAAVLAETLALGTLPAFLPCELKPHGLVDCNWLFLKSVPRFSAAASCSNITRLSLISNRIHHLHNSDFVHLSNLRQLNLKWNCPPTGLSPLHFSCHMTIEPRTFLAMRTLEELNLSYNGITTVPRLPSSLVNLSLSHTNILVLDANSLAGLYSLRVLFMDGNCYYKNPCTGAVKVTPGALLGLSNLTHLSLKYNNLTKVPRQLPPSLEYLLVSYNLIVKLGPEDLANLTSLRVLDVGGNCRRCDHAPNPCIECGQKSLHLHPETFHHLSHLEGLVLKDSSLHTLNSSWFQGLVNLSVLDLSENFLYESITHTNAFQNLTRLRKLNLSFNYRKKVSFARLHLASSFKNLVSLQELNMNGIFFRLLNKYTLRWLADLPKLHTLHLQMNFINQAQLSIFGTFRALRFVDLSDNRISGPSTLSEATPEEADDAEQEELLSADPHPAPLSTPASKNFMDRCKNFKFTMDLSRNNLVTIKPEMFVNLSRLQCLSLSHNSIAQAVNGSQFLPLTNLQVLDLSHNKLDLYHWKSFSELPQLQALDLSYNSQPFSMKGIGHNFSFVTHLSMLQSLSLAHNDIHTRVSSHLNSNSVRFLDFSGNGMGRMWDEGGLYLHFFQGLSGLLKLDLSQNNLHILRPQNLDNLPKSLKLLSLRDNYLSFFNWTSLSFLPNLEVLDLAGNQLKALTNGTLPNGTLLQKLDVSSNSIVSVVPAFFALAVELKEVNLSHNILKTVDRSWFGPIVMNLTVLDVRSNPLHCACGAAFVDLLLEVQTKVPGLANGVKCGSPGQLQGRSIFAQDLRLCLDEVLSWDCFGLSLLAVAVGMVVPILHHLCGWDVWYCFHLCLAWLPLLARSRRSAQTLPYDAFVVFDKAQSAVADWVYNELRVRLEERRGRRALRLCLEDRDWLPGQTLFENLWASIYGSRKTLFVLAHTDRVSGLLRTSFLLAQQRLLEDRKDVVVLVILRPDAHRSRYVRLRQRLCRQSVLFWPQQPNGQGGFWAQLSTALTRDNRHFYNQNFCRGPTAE
Summary of the method: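 HEK293 cells stably expressing mouse TLR9 were grown in DMEM with 10% heat-inactivated FBS. At 80% confluence they were transiently transfected with a SEAP reporter plasmid (100 ng/well, lipofectamine) for 6 h. Medium was then replaced and agonists were added for 18 h. Supernatant SEAP was read with QuantiBlue substrate at 620-645 nm. Results are expressed as fold NF-κB activity over PBS control.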

[2] = molecular target: T1, Toll-like receptor 9 (Mus musculus); test: Induction of TLR9-mediated IL12 production in C57BL/6 mouse spleen cells after 24 hrs by ELISA; format: cell-based
Summary of the method: (§1)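 C57BL/6 mouse spleen cells were cultured with agonists at 0.1, 0.3, 1, 3 and 10 μg/mL for 24 h. Secreted IL-12 and IL-6 in the supernatants were measured by ELISA. Values are averages of triplicate wells from one representative of at least two independent experiments.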

[3] = molecular target: T1, Toll-like receptor 9 (Mus musculus); test: Induction of TLR9-mediated IL6 production in C57BL/6 mouse spleen cells after 24 hrs by ELISA; format: cell-based; summary of the method: as §1
[4] = molecular target: T2, Toll-like receptor 9 (Homo sapiens) (UniProt Q9NR96); test: Induction of TLR9-mediated human B cell proliferation assessed as [3H]thymidine uptake after 56 hrs by scintillation counting
T2 sequence (whole entry): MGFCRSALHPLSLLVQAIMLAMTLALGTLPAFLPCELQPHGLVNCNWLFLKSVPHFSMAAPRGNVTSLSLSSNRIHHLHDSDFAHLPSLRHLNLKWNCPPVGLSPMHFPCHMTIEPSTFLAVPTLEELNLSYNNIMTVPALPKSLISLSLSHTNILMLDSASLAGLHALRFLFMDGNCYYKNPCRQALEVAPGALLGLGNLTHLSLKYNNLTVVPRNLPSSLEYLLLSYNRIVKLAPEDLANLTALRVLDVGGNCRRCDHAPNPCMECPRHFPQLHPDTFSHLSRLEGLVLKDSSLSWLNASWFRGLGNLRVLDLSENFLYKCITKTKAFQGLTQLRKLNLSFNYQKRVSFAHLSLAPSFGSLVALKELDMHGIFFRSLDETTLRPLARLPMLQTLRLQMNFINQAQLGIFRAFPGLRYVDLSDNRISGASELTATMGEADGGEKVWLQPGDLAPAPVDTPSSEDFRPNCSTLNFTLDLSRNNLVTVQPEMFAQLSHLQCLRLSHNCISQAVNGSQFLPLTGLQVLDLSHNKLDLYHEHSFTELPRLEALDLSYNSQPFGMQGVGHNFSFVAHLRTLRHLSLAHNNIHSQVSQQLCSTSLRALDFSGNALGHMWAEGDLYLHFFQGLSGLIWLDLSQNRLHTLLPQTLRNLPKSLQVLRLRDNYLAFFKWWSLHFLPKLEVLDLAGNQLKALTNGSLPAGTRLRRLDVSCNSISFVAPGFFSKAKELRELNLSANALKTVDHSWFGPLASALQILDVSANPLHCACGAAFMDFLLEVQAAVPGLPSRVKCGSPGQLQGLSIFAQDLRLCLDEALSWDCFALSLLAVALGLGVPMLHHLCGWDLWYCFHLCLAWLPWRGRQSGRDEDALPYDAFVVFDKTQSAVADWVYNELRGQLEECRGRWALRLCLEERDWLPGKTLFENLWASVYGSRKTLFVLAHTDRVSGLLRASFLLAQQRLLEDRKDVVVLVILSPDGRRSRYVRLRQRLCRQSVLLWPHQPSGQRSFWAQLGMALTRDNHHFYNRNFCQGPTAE
Summary of the method: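 B cells were purified from human PBMCs (healthy volunteers), about 1 × 10⁵ cells, and stimulated with various agonist concentrations for 56 h. Cells were then pulsed with 0.75 μCi [³H]-thymidine and harvested 16 h later. Incorporation was counted by scintillation and reported as cpm.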

Mus musculus = test: Immunostimulatory activity in C57BL/6 mouse assessed as increase in serum IL12 level at 1 mg/kg, sc after 2 hrs by ELISA; format: functional, organism-based; set-up: dose 1 mg/kg
Summary of the method: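 Female C57BL/6 mice (n=3) received a single subcutaneous agonist dose of 1 mg/kg. Blood was taken by retro-orbital bleeding 2 h later, and serum IL-12 was measured by sandwich ELISA. Values are the mean of three mice ± SD.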

Measured: Activity

Cc1cn([C@H]2C[C@H](OCCn3c(=O)n(CCO)c(=O)n(CCOP(=O)(S)O[C@H]4C[C@H](n5cc(C)c(=O)[nH]c5=O)O[C@@H]4COP(=O)(S)O[C@H]4[C@@H](O)[C@H](n5ccc(N)nc5=O)O[C@@H]4COP(=O)(S)O[C@H]4C[C@H](n5cc(C)c(=O)[nH]c5=O)O[C@@H]4COP(=O)(S)O[C@H]4C[C@H](n5cc(C)c(=O)[nH]c5=O)O[C@@H]4COP(=O)(S)O[C@H]4C[C@H](n5ccc6c(=O)[nH]c(N)nc65)O[C@@H]4COP(=O)(S)O[C@H]4[C@@H](O)[C@H](n5ccc(N)nc5=O)O[C@@H]4COP(=O)(S)O[C@H]4C[C@H](n5cc(C)c(=O)[nH]c5=O)O[C@@H]4COP(=O)(S)O[C@H]4[C@@H](O)[C@H](n5cnc6c(=O)[nH]c(N)nc65)O[C@@H]4COP(=O)(S)O[C@H]4C[C@H](n5cc(C)c(=O)[nH]c5=O)O[C@@H]4COP(=O)(S)O[C@H]4[C@@H](O)[C@H](n5ccc(N)nc5=O)O[C@@H]4COP(=O)(S)O[C@H]4C[C@H](n5cc(C)c(=O)[nH]c5=O)O[C@@H]4CO)c3=O)[C@@H](COP(=O)(S)O[C@H]3[C@@H](O)[C@H](n4ccc(N)nc4=O)O[C@@H]3COP(=O)(S)O[C@H]3C[C@H](n4cc(C)c(=O)[nH]c4=O)O[C@@H]3COP(=O)(S)O[C@H]3C[C@H](n4cc(C)c(=O)[nH]c4=O)O[C@@H]3COP(=O)(S)O[C@H]3C[C@H](n4ccc5c(=O)[nH]c(N)nc54)O[C@@H]3COP(=O)(S)O[C@H]3[C@@H](O)[C@H](n4ccc(N)nc4=O)O[C@@H]3COP(=O)(S)O[C@H]3C[C@H](n4cc(C)c(=O)[nH]c4=O)O[C@@H]3COP(=O)(S)O[C@H]3[C@@H](O)[C@H](n4cnc5c(=O)[nH]c(N)nc54)O[C@@H]3COP(=O)(S)O[C@H]3C[C@H](n4cc(C)c(=O)[nH]c4=O)O[C@@H]3COP(=O)(S)O[C@H]3[C@@H](O)[C@H](n4ccc(N)nc4=O)O[C@@H]3COP(=O)(S)O[C@H]3C[C@H](n4cc(C)c(=O)[nH]c4=O)O[C@@H]3CO)O2)c(=O)[nH]c1=O (stereo not given in full)
active: [1] Dose-dependent effect | [2] Dose-dependent effect | [3] Dose-dependent effect | [4] Dose-dependent effect | Mus musculus
